Results from different studies.
Lines come from different studies, so protocols differ.
Read-out: enzyme activity
Action: inhibitor
FGFR1: Fibroblast growth factor receptor 1 (FGFR1, Homo sapiens, UniProt P11362)

Structure (SMILES)	target	technique	tested at	remaining activity
Nc1nc(Nc2ccccc2)sc1C(=O)c1c(F)cccc1F	FGFR1		10 µM	64%
COc1cc(Nc2cnc(C#N)c(O[C@H](C)CN(C)C)n2)ncc1-c1cnn(C)c1	FGFR1	radiometric	10 µM	39%
CC(C)(C)c1nc(-c2cccc(NS(=O)(=O)c3c(F)cccc3F)c2F)c(-c2ccnc(N)n2)s1	FGFR1	radiometric	1 µM	89%
O=C(Nc1cnn(-c2csc(C(=O)NC3COC3)c2)c1)Nc1ccccc1Cl	FGFR1		5 µM	95.9%
CCCOc1ccc(OC)c(F)c1C(=O)c1ccc(C(=O)N[C@@H]2CNC[C@H]2NC(=O)c2ccc3[nH]ncc3c2)cc1	FGFR1		10 µM	28%
CCN(CC)CCNC(=O)c1c(C)[nH]c(/C=C2\C(=O)Nc3ccc(F)cc32)c1C	FGFR1		1 µM	22%
COc1cc(Cl)c(C(=O)N[C@@H](CN[C@H]2CC[C@@H](N)CC2)Cc2ccc(C#N)cc2)cc1-c1ccc(CN[C@H](C)c2ccc(C)cc2)o1	FGFR1		1 µM	94%
Cc1[nH]c(/C=C2\C(=O)Nc3ccc(F)cc32)c(C)c1C(=O)N[C@H]1CCN(C(=O)N(C)C)C1	FGFR1		1 µM	90%
Cc1sc(C(=O)NC2COC2)cc1-n1cc(NC(=O)Nc2c(F)cccc2Cl)cn1	FGFR1		10 µM	114%
FC(F)c1nc2ccccc2n1-c1nc(N2CCOCC2)nc(N2CCOCC2)n1	FGFR1		10 µM	102%
Cc1cnc(NC2CCOCC2)nc1-n1cnc(C(=O)NC(CN)c2cc(F)cc(Cl)c2)c1 (stereo not drawn)	Fibroblast growth factor receptor 1 (FGFR1, Homo sapiens, UniProt P11362, V561M)	radiometric	1 µM	104%
CC(C)(C)C(=O)c1sc(NC2CCCCC2)nc1N	FGFR1		10 µM	87%
